MIC data for 8 molecules are collected here from ChEMBL document CHEMBL1125603, “2-Chloro-1-(2,4-dichlorophenyl)-3-(1H-imidazol-1-yl)-2-phenylpropan-1-one hydrochloride, a novel, nonmutagenic antibacterial with specific activity against anaerobic bacteria” (1991).

Format in all cases: functional
For assay [1], the system named is Bacteroides fragilis. The assay can be described thus: Minimum inhibitory concentration against Bacteroides fragilis(NCTC 10581)(in vitro). In short, it runs like this:
(§1)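 Broth microdilution: drug stock of 200 μg/mL in 20% polyethylene glycol 200/water, serially diluted 2-fold in the wells to final concentrations of 0.8–100 μg/mL. Final inoculum was 10⁸ organisms/mL. Plates were held at 37 °C for 48 h, in an anaerobic chamber for anaerobes or a conventional incubator for aerobes. MIC was then read.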

The subject of assay [2] is Bacteroides fragilis. The assay is described as follows: Minimum inhibitory concentration against Bacteroides fragilis(NCTC 9343)(in vitro). The method in brief: as §1
The test system of assay [3] is Bacteroides fragilis. The assay is described as follows: Minimum inhibitory concentration against Bacteroides fragilis(NCTC 9344)(in vitro). In short, it runs like this:
as §1

Assay [4] deals with Bacteroides fragilis. The assay is described as follows: Minimum inhibitory concentration against Bacteroides fragilis (WSI)(in vitro). In short, it runs like this:
as §1

The subject of assay [5] is Clostridium perfringens. The assay can be described thus: Minimum inhibitory concentration against Clostridium perfringens (NCTC 523)(in vitro). The method in brief: (§2)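 Broth microdilution MIC in 96-well plates. Drugs dissolved in 20% polyethylene glycol 200/water (stock 200 μg/mL), then serially diluted 2-fold in the wells to final concentrations of 0.8–100 μg/mL. Final inoculum 10⁸ organisms/mL. Plates incubated 48 h at 37 °C in an anaerobic chamber before the MIC was read.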

Assay [6] concerns Clostridium perfringens. The assay is described as follows: Minimum inhibitory concentration against Clostridium perfringens (NCTC 8237)(in vitro). The method in brief:
as §2

Assay [7] relates to Escherichia coli. The assay is described as follows: Minimum inhibitory concentration against Escherichia coli(ATCC 25922)(in vitro). In short, it runs like this: as §1
Assay [8] concerns Fusobacterium necrophorum. The assay can be described thus: Minimum inhibitory concentration against Fusobacterium necrophorum (ATCC 11295)(in vitro). The method in brief:
as §1

The subject of assay [9] is Klebsiella pneumoniae. The assay is described as follows: Minimum inhibitory concentration against Klebsiella pneumoniae (ATCC 13883)(in vitro). In short, it runs like this:
as §1

Assay [10] deals with Peptostreptococcus anaerobius. The assay can be described thus: Minimum inhibitory concentration against Peptostreptococcus anaerobius(in vitro). The method in brief: as §1
The subject of assay [11] is Finegoldia magna. The assay can be described thus: Minimum inhibitory concentration against Peptococcus magnus(in vitro). The method in brief:
as §1

In assay [12] the test system is Anaerococcus prevotii. The assay can be described thus: Minimum inhibitory concentration against Peptococcus prevotti(in vitro). The method in brief:
as §1

Assay [13] relates to Cutibacterium acnes. The assay can be described thus: Minimum inhibitory concentration against Propionibacterium acnes(NCTC 7337)(in vitro). The method in brief: as §1
In assay [14] the test system is Proteus vulgaris. The assay is described as follows: Minimum inhibitory concentration against Proteus vulgaris(ATCC 13315)(in vitro). In short, it runs like this:
as §1

In assay [15] the test system is Staphylococcus aureus. The assay can be described thus: Minimum inhibitory concentration against Staphylococcus aureus(ATCC 25923)(in vitro). The method in brief:
as §1

Assay [16] deals with Bacteroides fragilis. The assay is described as follows: Minimum inhibitory concentration against Bacteroides fragilis (MZ-R)(in vitro). The method in brief: as §1
For assay [17], the system named is Cutibacterium acnes. The assay can be described thus: Minimum inhibitory concentration against Propionibacterium acnes(NCTC 737)(in vitro). In short, it runs like this:
as §1

For assay [18], the system named is Pseudomonas aeruginosa. The assay can be described thus: Minimum inhibitory concentration against Pseudomonas aeruginosa (ATCC 27853)(in vitro). The method in brief: as §1
Assay [19] concerns Streptococcus pyogenes. The assay can be described thus: Minimum inhibitory concentration against Streptococcus pyogenes(ATCC 19615)(in vitro). The method in brief:
as §1

In brackets after ≈: the same amount, converted by molar mass. Some results are limits rather than exact numbers.

For orientation: MIC means the smallest concentration in the dilution series that meets the test's criterion for growth inhibition.

For `O=C(c1ccc(Cl)cc1Cl)C(O)(Cn1ccnc1)c1ccccc1` (stereo unspecified), the MIC is 50 µg/mL (≈ 138 µM) in [1]; over 100 µg/mL in [2]; over 100 µg/mL in [3]; over 100 µg/mL in assay [4]; 12.5 µg/mL (≈ 34.6 µM) in assay [5]; 25 µg/mL (≈ 69.2 µM) in assay [6]. The MIC in assay [7] was over 100 µg/mL; in assay [8], over 100 µg/mL; in assay [9] it was over 100 µg/mL; in assay [10] it was 50 µg/mL (≈ 138 µM); in [11] it was over 100 µg/mL; in [12], 12.5 µg/mL (≈ 34.6 µM). Also, the minimal inhibitory concentration (MIC) in assay [13] was 50 µg/mL (≈ 138 µM); in assay [14], over 100 µg/mL; in assay [15] it was 25 µg/mL (≈ 69.2 µM); in [16], over 100 µg/mL; in assay [17], 100 µg/mL (≈ 277 µM).
For `Cc1ncc([N+](=O)[O-])n1CCO` [METRONIDAZOLE], the MIC is under 0.8 µg/mL in [1]; under 0.8 µg/mL in assay [2]; under 0.8 µg/mL in [3]; 1.5 µg/mL (≈ 8.76 µM) in [4]; under 0.8 µg/mL in assay [5]; under 0.8 µg/mL in [6]. Moreover, the MIC was under 0.8 µg/mL in assay [8]; under 0.8 µg/mL in assay [10]; under 0.8 µg/mL in assay [11]; 1.5 µg/mL (≈ 8.76 µM) in assay [12]; over 100 µg/mL in [13]; 6.2 µg/mL (≈ 36.2 µM) in assay [16]. This molecule also yielded an MIC in assay [17] of over 100 µg/mL.
As for `O=C(c1ccc(Cl)cc1Cl)C(Cn1ccnc1)c1ccccc1` (stereo unspecified), the minimal inhibitory concentration (MIC) in [1], in [2], in assay [3], in [4], in assay [5] and in [6] was under 0.8 µg/mL in each case. Besides, the MIC in [7] is over 100 µg/mL; in assay [8], under 0.8 µg/mL; in assay [9], over 100 µg/mL; in [10], under 0.8 µg/mL; in assay [11], under 0.8 µg/mL; in assay [12], under 0.8 µg/mL. Moreover, the minimum inhibitory concentration (MIC) is over 100 µg/mL in assay [18]; under 0.8 µg/mL in assay [13]; 6.2 µg/mL (≈ 18 µM) in assay [14]; under 0.8 µg/mL in assay [19]; under 0.8 µg/mL in assay [15]; under 0.8 µg/mL in [16]. Further, the minimum inhibitory concentration (MIC) in assay [17] is under 0.8 µg/mL.
For the molecule `O=C(c1ccc(Cl)cc1Cl)C(Cl)(Cn1ccnc1)c1ccccc1` (stereo unspecified), the MIC in assay [1], in [2], in assay [3], in [4], in assay [5] and in [6] was under 0.8 µg/mL in each case. Besides, the minimum inhibitory concentration (MIC) in assay [7] was over 100 µg/mL; in assay [8] it was under 0.8 µg/mL; in assay [9], over 100 µg/mL; in assay [10] it was under 0.8 µg/mL; in [11] it was under 0.8 µg/mL; in assay [12] it was under 0.8 µg/mL. Also, the MIC is over 100 µg/mL in [18]; under 0.8 µg/mL in assay [13]; over 100 µg/mL in assay [14]; 1.5 µg/mL (≈ 3.95 µM) in assay [19]; 25 µg/mL (≈ 65.8 µM) in assay [15]; under 0.8 µg/mL in assay [16]. The molecule also registered a minimal inhibitory concentration (MIC) in assay [17] of under 0.8 µg/mL.
Consider `C=C(C(=O)c1ccc(Cl)cc1Cl)c1ccccc1`, for which the MIC in [1], in assay [2], in assay [3], in assay [4], in [5] and in [6] was under 0.8 µg/mL each time. The minimum inhibitory concentration (MIC) in assay [7] is over 100 µg/mL; in assay [8], under 0.8 µg/mL; in assay [9] it was over 100 µg/mL; in [10], under 0.8 µg/mL; in [11] it was under 0.8 µg/mL; in [12], under 0.8 µg/mL. Further, the minimum inhibitory concentration (MIC) is over 100 µg/mL in [18]; under 0.8 µg/mL in assay [13]; 6.2 µg/mL (≈ 22.4 µM) in assay [14]; under 0.8 µg/mL in [19]; under 0.8 µg/mL in assay [15]; under 0.8 µg/mL in [16]. Besides, in assay [17], the minimum inhibitory concentration (MIC) was under 0.8 µg/mL.
Regarding `O=C(c1ccc(Cl)cc1Cl)C(Br)(Cn1ccnc1)c1ccccc1` (stereo unspecified), the MIC in [1], in assay [2], in assay [3], in assay [4], in assay [5] and in [6] was under 0.8 µg/mL in each case. In addition, the MIC in [7] is over 100 µg/mL; in assay [8], under 0.8 µg/mL; in assay [9], over 100 µg/mL; in assay [10] it was 1.5 µg/mL (≈ 3.54 µM); in [11] it was 1.5 µg/mL (≈ 3.54 µM); in [12], 1.5 µg/mL (≈ 3.54 µM). For the same molecule, the MIC in assay [18] is over 100 µg/mL; in assay [13], under 0.8 µg/mL; in assay [14] it was 12.5 µg/mL (≈ 29.5 µM); in assay [19] it was under 0.8 µg/mL; in assay [15] it was 1.5 µg/mL (≈ 3.54 µM); in assay [16], under 0.8 µg/mL. The MIC in assay [17] is under 0.8 µg/mL.
Turning to `O=C(c1ccc(Cl)cc1Cl)C(F)(Cn1ccnc1)c1ccccc1` (stereo unspecified), the MIC came to 50 µg/mL (≈ 138 µM) in [1]; 50 µg/mL (≈ 138 µM) in assay [2]; 50 µg/mL (≈ 138 µM) in assay [3]; 50 µg/mL (≈ 138 µM) in assay [4]; 3.1 µg/mL (≈ 8.53 µM) in assay [5]; 3.1 µg/mL (≈ 8.53 µM) in assay [6]. Also, the minimal inhibitory concentration (MIC) in assay [7] is over 100 µg/mL; in assay [8] it was 25 µg/mL (≈ 68.8 µM); in assay [9], over 100 µg/mL; in [10] it was 25 µg/mL (≈ 68.8 µM); in [11], 25 µg/mL (≈ 68.8 µM); in assay [12], 6.2 µg/mL (≈ 17.1 µM). Besides, the MIC was over 100 µg/mL in assay [18]; 25 µg/mL (≈ 68.8 µM) in [13]; over 100 µg/mL in assay [14]; 6.2 µg/mL (≈ 17.1 µM) in [19]; 50 µg/mL (≈ 138 µM) in assay [15]; 50 µg/mL (≈ 138 µM) in assay [16]. The molecule also showed an MIC in assay [17] of 25 µg/mL (≈ 68.8 µM).
With POLYMYXIN B, the minimum inhibitory concentration (MIC) in assay [7] is under 0.8 µg/mL; in [9] it was under 0.8 µg/mL; in assay [18], 3.1 µg/mL; in assay [14], 1.5 µg/mL; in [19] it was 1.5 µg/mL; in assay [15], 25 µg/mL.
